ChEMBL document CHEMBL4689842, “EUbOPEN Chemogenomics Library wave 1” (2021)

Test system: HEK-293T
Test: Multiplex assay against HEK293T;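 on Population Tubulin-Different-Phenotype (%): share of the cells with healthy nuclei that show this phenotype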
Format: toxicity, cell-based
Conditions: human
In short: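 Live cells carried four stains from seeding: Hoechst33342, BioTracker Green Microtubule Cytoskeleton Dye, MitoTracker Red and Annexin V Alexa Fluor 680. They were imaged on a CQ1 microscope at 37°C and 5% CO2 after compound addition. Using CellPathfinder machine-learning gating, cells were split into Hoechst high-intensity objects or normal cells, normal cells into healthy, pyknosed or fragmented nuclei, and pyknosed cells into mitotic or apoptotic; tubulin, mitochondrial-mass and membrane-permeability phenotypes are per cents of healthy-nucleus cells.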

[1] = 12 h, 1 µM, compound concentration 1 uM, replicate 1
[2] = 12 h, 1 µM, compound concentration 1 uM, replicate 2
[3] = 12 h, 10 µM, compound concentration 10 uM, replicate 1
[4] = 12 h, 10 µM, compound concentration 10 uM, replicate 2
[5] = 24 h, 1 µM, compound concentration 1 uM, replicate 1
[6] = 24 h, 1 µM, compound concentration 1 uM, replicate 2
[7] = 24 h, 10 µM, compound concentration 10 uM, replicate 1
[8] = 24 h, 10 µM, compound concentration 10 uM, replicate 2
[9] = 48 h, 1 µM, compound concentration 1 uM, replicate 1
[10] = 48 h, 1 µM, compound concentration 1 uM, replicate 2
[11] = 48 h, 10 µM, compound concentration 10 uM, replicate 1
[12] = 48 h, 10 µM, compound concentration 10 uM, replicate 2

## C=CC(=O)Nc1ccc2[nH]c(=O)n(C3CCN(Cc4ccc(-c5nc6cc[nH]c(=O)c6cc5-c5ccccc5)cc4)CC3)c2c1 [Borussertib]
[1]
  Population Apoptotic (%): 18%
  Population Fragmented Nuclei (%): 16%
  Population Healthy Nuclei (%): 66%
  Population Hoechst High Intensity Objects (%): 13%
  Population Membrane Permeable-Phenotype (%): 5%
  Population Mitochondria Different-Phenotype (%): 5%
  Population Mitotic Cells (%): 81%
  Population Normal (%): 86%
  Population Pyknosed Nuclei (%): 17%
  Population Tubulin-Different-Phenotype (%): 5%
  Total Cell Count: 656
[2]
  Population Apoptotic (%): 14%
  Population Fragmented Nuclei (%): 7%
  Population Healthy Nuclei (%): 86%
  Population Hoechst High Intensity Objects (%): 3%
  Population Membrane Permeable-Phenotype (%): 3%
  Population Mitochondria Different-Phenotype (%): 12%
  Population Mitotic Cells (%): 85%
  Population Normal (%): 96%
  Population Pyknosed Nuclei (%): 5%
  Population Tubulin-Different-Phenotype (%): 12%
  Total Cell Count: 1375
[3]
  Population Apoptotic (%): 24%
  Population Fragmented Nuclei (%): 17%
  Population Healthy Nuclei (%): 48%
  Population Hoechst High Intensity Objects (%): 13%
  Population Membrane Permeable-Phenotype (%): 9%
  Population Mitochondria Different-Phenotype (%): 25%
  Population Mitotic Cells (%): 75%
  Population Normal (%): 86%
  Population Pyknosed Nuclei (%): 33%
  Population Tubulin-Different-Phenotype (%): 44%
  Total Cell Count: 585
[4]
  Population Apoptotic (%): 17%
  Population Fragmented Nuclei (%): 4%
  Population Healthy Nuclei (%): 84%
  Population Hoechst High Intensity Objects (%): 4%
  Population Membrane Permeable-Phenotype (%): 12%
  Population Mitochondria Different-Phenotype (%): 43%
  Population Mitotic Cells (%): 82%
  Population Normal (%): 95%
  Population Pyknosed Nuclei (%): 11%
  Population Tubulin-Different-Phenotype (%): 82%
  Total Cell Count: 1080
[5]
  Population Apoptotic (%): 15%
  Population Fragmented Nuclei (%): 14%
  Population Healthy Nuclei (%): 75%
  Population Hoechst High Intensity Objects (%): 11%
  Population Membrane Permeable-Phenotype (%): 8%
  Population Mitochondria Different-Phenotype (%): 3%
  Population Mitotic Cells (%): 84%
  Population Normal (%): 88%
  Population Pyknosed Nuclei (%): 9%
  Population Tubulin-Different-Phenotype (%): 10%
  Total Cell Count: 716
[6]
  Population Apoptotic (%): 11%
  Population Fragmented Nuclei (%): 19%
  Population Healthy Nuclei (%): 77%
  Population Hoechst High Intensity Objects (%): 4%
  Population Membrane Permeable-Phenotype (%): 9%
  Population Mitochondria Different-Phenotype (%): 4%
  Population Mitotic Cells (%): 88%
  Population Normal (%): 95%
  Population Pyknosed Nuclei (%): 3%
  Population Tubulin-Different-Phenotype (%): 19%
  Total Cell Count: 2108
[7]
  Population Apoptotic (%): 34%
  Population Fragmented Nuclei (%): 15%
  Population Healthy Nuclei (%): 60%
  Population Hoechst High Intensity Objects (%): 16%
  Population Membrane Permeable-Phenotype (%): 8%
  Population Mitochondria Different-Phenotype (%): 33%
  Population Mitotic Cells (%): 65%
  Population Normal (%): 83%
  Population Pyknosed Nuclei (%): 23%
  Population Tubulin-Different-Phenotype (%): 68%
  Total Cell Count: 518
[8]
  Population Apoptotic (%): 16%
  Population Fragmented Nuclei (%): 8%
  Population Healthy Nuclei (%): 83%
  Population Hoechst High Intensity Objects (%): 9%
  Population Membrane Permeable-Phenotype (%): 9%
  Population Mitochondria Different-Phenotype (%): 43%
  Population Mitotic Cells (%): 83%
  Population Normal (%): 90%
  Population Pyknosed Nuclei (%): 8%
  Population Tubulin-Different-Phenotype (%): 90%
  Total Cell Count: 1115

## CCCSc1nc(N[C@@H]2C[C@H]2c2ccc(F)c(F)c2)c2nnn([C@@H]3C[C@H](OCCO)[C@@H](O)[C@H]3O)c2n1 [TICAGRELOR]
[1]
  Population Apoptotic (%): 56%
  Population Fragmented Nuclei (%): 19%
  Population Healthy Nuclei (%): 35%
  Population Hoechst High Intensity Objects (%): 18%
  Population Membrane Permeable-Phenotype (%): 4%
  Population Mitochondria Different-Phenotype (%): 89%
  Population Mitotic Cells (%): 43%
  Population Normal (%): 81%
  Population Pyknosed Nuclei (%): 45%
  Population Tubulin-Different-Phenotype (%): 54%
  Total Cell Count: 167
[2]
  Population Apoptotic (%): 9%
  Population Fragmented Nuclei (%): 3%
  Population Healthy Nuclei (%): 49%
  Population Hoechst High Intensity Objects (%): 3%
  Population Membrane Permeable-Phenotype (%): 10%
  Population Mitochondria Different-Phenotype (%): 21%
  Population Mitotic Cells (%): 90%
  Population Normal (%): 96%
  Population Pyknosed Nuclei (%): 46%
  Population Tubulin-Different-Phenotype (%): 27%
  Total Cell Count: 190
[3]
  Population Apoptotic (%): 68%
  Population Fragmented Nuclei (%): 34%
  Population Healthy Nuclei (%): 4%
  Population Hoechst High Intensity Objects (%): 20%
  Population Membrane Permeable-Phenotype (%): 14%
  Population Mitochondria Different-Phenotype (%): 85%
  Population Mitotic Cells (%): 31%
  Population Normal (%): 79%
  Population Pyknosed Nuclei (%): 60%
  Population Tubulin-Different-Phenotype (%): 85%
  Total Cell Count: 178
[4]
  Population Apoptotic (%): 85%
  Population Fragmented Nuclei (%): 6%
  Population Healthy Nuclei (%): 26%
  Population Hoechst High Intensity Objects (%): 4%
  Population Membrane Permeable-Phenotype (%): 2%
  Population Mitochondria Different-Phenotype (%): 95%
  Population Mitotic Cells (%): 14%
  Population Normal (%): 95%
  Population Pyknosed Nuclei (%): 66%
  Population Tubulin-Different-Phenotype (%): 93%
  Total Cell Count: 176
[5]
  Population Apoptotic (%): 46%
  Population Fragmented Nuclei (%): 23%
  Population Healthy Nuclei (%): 32%
  Population Hoechst High Intensity Objects (%): 18%
  Population Membrane Permeable-Phenotype (%): 2%
  Population Mitochondria Different-Phenotype (%): 75%
  Population Mitotic Cells (%): 53%
  Population Normal (%): 81%
  Population Pyknosed Nuclei (%): 44%
  Population Tubulin-Different-Phenotype (%): 45%
  Total Cell Count: 181
[6]
  Population Apoptotic (%): 18%
  Population Fragmented Nuclei (%): 4%
  Population Healthy Nuclei (%): 62%
  Population Hoechst High Intensity Objects (%): 3%
  Population Membrane Permeable-Phenotype (%): 7%
  Population Mitochondria Different-Phenotype (%): 28%
  Population Mitotic Cells (%): 81%
  Population Normal (%): 96%
  Population Pyknosed Nuclei (%): 33%
  Population Tubulin-Different-Phenotype (%): 48%
  Total Cell Count: 257
[7]
  Population Apoptotic (%): 76%
  Population Fragmented Nuclei (%): 35%
  Population Healthy Nuclei (%): 6%
  Population Hoechst High Intensity Objects (%): 21%
  Population Mitochondria Different-Phenotype (%): 77%
  Population Mitotic Cells (%): 23%
  Population Normal (%): 78%
  Population Pyknosed Nuclei (%): 57%
  Population Tubulin-Different-Phenotype (%): 88%
  Total Cell Count: 178
[8]
  Population Apoptotic (%): 89%
  Population Fragmented Nuclei (%): 4%
  Population Healthy Nuclei (%): 26%
  Population Hoechst High Intensity Objects (%): 7%
  Population Membrane Permeable-Phenotype (%): 0%
  Population Mitochondria Different-Phenotype (%): 95%
  Population Mitotic Cells (%): 10%
  Population Normal (%): 92%
  Population Pyknosed Nuclei (%): 69%
  Population Tubulin-Different-Phenotype (%): 95%
  Total Cell Count: 182
[9]
  Population Apoptotic (%): 55%
  Population Fragmented Nuclei (%): 23%
  Population Healthy Nuclei (%): 40%
  Population Hoechst High Intensity Objects (%): 12%
  Population Membrane Permeable-Phenotype (%): 3%
  Population Mitochondria Different-Phenotype (%): 51%
  Population Mitotic Cells (%): 44%
  Population Normal (%): 87%
  Population Pyknosed Nuclei (%): 36%
  Population Tubulin-Different-Phenotype (%): 50%
  Total Cell Count: 216
[10]
  Population Apoptotic (%): 11%
  Population Fragmented Nuclei (%): 5%
  Population Healthy Nuclei (%): 78%
  Population Hoechst High Intensity Objects (%): 4%
  Population Membrane Permeable-Phenotype (%): 4%
  Population Mitochondria Different-Phenotype (%): 12%
  Population Mitotic Cells (%): 88%
  Population Normal (%): 95%
  Population Pyknosed Nuclei (%): 16%
  Population Tubulin-Different-Phenotype (%): 31%
  Total Cell Count: 492
[11]
  Population Apoptotic (%): 81%
  Population Fragmented Nuclei (%): 38%
  Population Healthy Nuclei (%): 3%
  Population Hoechst High Intensity Objects (%): 24%
  Population Membrane Permeable-Phenotype (%): 50%
  Population Mitochondria Different-Phenotype (%): 75%
  Population Mitotic Cells (%): 18%
  Population Normal (%): 75%
  Population Pyknosed Nuclei (%): 58%
  Population Tubulin-Different-Phenotype (%): 75%
  Total Cell Count: 173
[12]
  Population Apoptotic (%): 92%
  Population Fragmented Nuclei (%): 7%
  Population Healthy Nuclei (%): 29%
  Population Hoechst High Intensity Objects (%): 5%
  Population Membrane Permeable-Phenotype (%): 2%
  Population Mitochondria Different-Phenotype (%): 97%
  Population Mitotic Cells (%): 7%
  Population Normal (%): 94%
  Population Pyknosed Nuclei (%): 63%
  Population Tubulin-Different-Phenotype (%): 86%
  Total Cell Count: 164
